Screening results: PubChem, several laboratories
In the library only some 4.1% were active in any assay of this set; here they are far more common.
FLuc inhib CS: inhibits firefly luciferase, flagging false hits in luciferase inhibition screens | 200,000 compounds, 1.5% hits | P08659 | ATPLite firefly luciferase biochemical luminescence, 10 min | inhibition, % at 10 µM;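 active means inhibition above about 50% when tested at 10 µM, limit read from the data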
Target sequence (P08659 whole entry, looked up): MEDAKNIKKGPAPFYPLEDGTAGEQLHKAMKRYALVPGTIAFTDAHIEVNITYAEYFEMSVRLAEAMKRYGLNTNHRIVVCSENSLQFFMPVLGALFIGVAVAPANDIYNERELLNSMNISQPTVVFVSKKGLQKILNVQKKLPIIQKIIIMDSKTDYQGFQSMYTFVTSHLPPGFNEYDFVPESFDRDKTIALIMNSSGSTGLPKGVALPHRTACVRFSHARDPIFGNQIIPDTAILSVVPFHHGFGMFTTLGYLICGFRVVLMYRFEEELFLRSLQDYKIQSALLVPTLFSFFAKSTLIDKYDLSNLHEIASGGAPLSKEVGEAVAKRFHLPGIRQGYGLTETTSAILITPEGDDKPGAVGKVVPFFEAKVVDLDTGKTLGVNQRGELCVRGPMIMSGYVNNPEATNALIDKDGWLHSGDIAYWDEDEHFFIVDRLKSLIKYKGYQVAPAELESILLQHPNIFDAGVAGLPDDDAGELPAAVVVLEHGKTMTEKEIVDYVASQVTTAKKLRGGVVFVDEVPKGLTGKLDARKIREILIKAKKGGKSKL
NF-kB expr up: raises NF-kB expression in human neuronal cells | NF-kB reporter expression; stronger effect = higher value | fold change at 12.5 µM | 190,000 compounds, 1.6% hits | AID 1239; in the data active means fold change above about 3.3
STAT1 act: increases IFN-gamma driven STAT1 reporter signal | NIH 3T3 STAT1-luciferase reporter, luminescence; 100% = IFN-gamma alone, no compound | activation (% of control), % at 5.5 µM | 200,000 compounds, 2.6% hits | AID 932;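 active means activation above the screen-wide mean activation plus 3 SD, cut at about 130% in these data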;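 further: raw ratio to IFN-gamma control signal so 100% means no change and 0% no light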
FLuc stim CS: affects firefly luciferase, flagging false hits in luciferase stimulation screens. P08659. ATPlite luciferase biochemical, luminescence, 10 min; 0 = ATP-free wells, 1 = DMSO control. AID 1027. activation factor at 10 µM. 200,000 tested, under 10 active;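 active means luciferase activation factor, scaled between plate controls, of at least 2 with compound at 10 µM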
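Material: luciferase plus luciferin reagent, cell-free. Medium: PBS buffer for ATP. Also added: ATP substrate, dispensed from a 10.24 µM working solution in PBS. Doses: test compounds dosed from 2 mM stocks in 100% DMSO. Incubation: 10 min post-reagent at room temperature. Technique: light output (luminescence). Read-out basis: luminescence gain marking luciferase activators.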
APP 5'UTR act: APP 5'UTR luciferase reporter activation. activation, % at 2 µM. AID 1276. SH-SY5Y APP 5'UTR luciferase reporter, luminescence; zero percent = DMSO vehicle wells. 190,000 compounds, 1% hits;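 active means activation above a set limit, based on mean plus 3 SD of controls, cut at about 140% in these data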
STAT1 activ conf: confirmation of STAT1 signaling activators; shares compounds with STAT1 act; NIH 3T3 STAT1-luciferase reporter, IFN-gamma potentiation, luminescence; 100% = IFN-gamma EC80 alone, no compound; activation (% of control), % at 5.7 µM; 1,200 compounds, 97% hits;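 active means activation above a set limit carried over from the earlier primary STAT1 screen, cut at about 140% in these data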;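 further: simple ratio to median IFN-gamma plus DMSO wells so 0% means no light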
NFkB act: activates NF-kappaB, counter-screen to STAT1 activators | shares compounds with STAT1 act | HEK293T NF-kB luciferase reporter, TNF-alpha stimulated, luminescence; 100% = TNF-alpha with vehicle only | activation (% of control), % at 5.7 µM | 1,200 compounds, 43% hits | AID 1306;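 active means activation above the mean of solvent-only control wells plus 3 SD, set per campaign, cut at about 130% in these data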;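 further: TNF-alpha given at a submaximal dose yielding about 80% of full reporter signal; values are well signal over median control so 100% means no change and 0% no light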
STAT3 act 2: human STAT3 activation in STAT1 activator counter-screen. activation (% of control), % at 5.7 µM. 1,200 compounds, 46% hits. AID 1316. U3A cells STAT3-luciferase reporter, IL-6, luminescence; cells lack STAT1; 100 = IL-6 alone, no compound effect. shares compounds with STAT1 act;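 active means activation above the solvent-only control well mean plus 3 SD, set per plate batch, cut at about 110% in these data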;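 further: 0% = no luminescence and 100% = median IL-6 plus DMSO wells; higher means more STAT3 reporter activation so hits are non-selective activators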
Active calls of the source: *.

Cc1ccc(NC(=O)c2ccccn2)c(Br)c1 was read as FLuc inhib CS 48.8, NF-kB expr up 6.92*, STAT1 act 152.1*, FLuc stim CS 0.5, APP 5'UTR act 152.8*, STAT1 activ conf 199.6*, NFkB act 125.9 and STAT3 act 2 110.3.
For Brc1ccc(-c2csc(-c3c[nH]c4ccccc34)n2)cc1 the results were FLuc inhib CS -2.3, NF-kB expr up 1.83, STAT1 act 119.0, FLuc stim CS 1 and APP 5'UTR act 37.6.
For Cc1nc2cc(NC(=O)Nc3ccc(Br)cc3)ccc2o1 the results were FLuc inhib CS 42.7, NF-kB expr up 2.92, STAT1 act 162.2*, FLuc stim CS 0.6, APP 5'UTR act 154.3*, STAT1 activ conf 208.6*, NFkB act 134.9* and STAT3 act 2 102.7.
`CCC1(c2ccc(F)cc2)NC(=O)N(CC(=O)Nc2ccc(-c3nc4ccc(C)cc4s3)cc2)C1=O` (stereo unspecified) gave FLuc inhib CS 27.4, NF-kB expr up 1.06, STAT1 act 169.4*, FLuc stim CS 0.7, APP 5'UTR act 214.0*, STAT1 activ conf 201.4*, NFkB act 133.0 and STAT3 act 2 112.5*.
`O=C(Nc1ccc2c(c1)OCCO2)c1cccs1` gave FLuc inhib CS 69.6*, NF-kB expr up 5.23*, STAT1 act 152.9*, FLuc stim CS 0.3, APP 5'UTR act 142.1*, STAT1 activ conf 172.9*, NFkB act 125.2 and STAT3 act 2 107.6.
CS(=O)(=O)c1cnc2c(-c3ccc(F)cc3)cnn2c1N was read as FLuc inhib CS 45.5, NF-kB expr up 3.51*, STAT1 act 161.9*, FLuc stim CS 0.5, APP 5'UTR act 32.7, STAT1 activ conf 188.8*, NFkB act 125.4 and STAT3 act 2 106.2.
O=C(c1ccc(-c2cccc(C(F)(F)F)c2)o1)N1CCOCC1 was read as FLuc inhib CS -0.8, NF-kB expr up 2.1, STAT1 act 117.4, FLuc stim CS 1 and APP 5'UTR act 12.6.
For COc1ccc(N=c2sc3ccccc3n2C)cc1 the results were FLuc inhib CS 11.7, NF-kB expr up 5.63*, STAT1 act 151.0*, FLuc stim CS 0.9, APP 5'UTR act 134.5, STAT1 activ conf 207.6*, NFkB act 134.7* and STAT3 act 2 111.4*.
For CCn1c2ccccc2c2cc(NC(=O)c3cccc(OC)c3OC)ccc21 the results were FLuc inhib CS -7.3, NF-kB expr up 1, STAT1 act 100.3, FLuc stim CS 1.1 and APP 5'UTR act 19.4.
Screening NC(=O)c1ccsc1NC(=O)CSc1ccccc1F returned FLuc inhib CS 3.5, NF-kB expr up 1.82, STAT1 act 111.4, FLuc stim CS 1 and APP 5'UTR act 50.9.
`Cn1c(C(=O)Nc2ccc3c(c2)OCO3)cc2sccc21` gave FLuc inhib CS 53.2*, NF-kB expr up 8.88*, STAT1 act 193.0*, FLuc stim CS 0.5, APP 5'UTR act 153.3*, STAT1 activ conf 210.4*, NFkB act 146.7* and STAT3 act 2 141.6*.
`Cc1cc2nc(-c3ccc(NC(=O)C(C)C)cc3)oc2cc1C` gave FLuc inhib CS 11.7, NF-kB expr up 3.39*, STAT1 act 179.6*, FLuc stim CS 0.9, APP 5'UTR act 140.1*, STAT1 activ conf 237.4*, NFkB act 146.3* and STAT3 act 2 118.1*.
CCCCCOc1ccc(Br)cc1/C(C)=N/NC1=NCCN1 was read as FLuc inhib CS -10.3, NF-kB expr up 2.23, STAT1 act 94.3, FLuc stim CS 1.1 and APP 5'UTR act -94.5.
COc1ccc(-c2csc(N3C(=O)CNC3=S)n2)cc1 was read as FLuc inhib CS 28.4, NF-kB expr up 5.35*, STAT1 act 179.2*, FLuc stim CS 0.7, APP 5'UTR act 204.5*, STAT1 activ conf 260.4*, NFkB act 113.6 and STAT3 act 2 104.1.
`Cn1c(=NC(=O)c2ccccc2[N+](=O)[O-])sc2cc(S(C)(=O)=O)ccc21` gave FLuc inhib CS 20.6, NF-kB expr up 1.34, STAT1 act 176.9*, FLuc stim CS 0.8, APP 5'UTR act 177.9*, STAT1 activ conf 248.7*, NFkB act 117.0 and STAT3 act 2 107.5.
Screening Cc1cc(NCCOCCO)n2ncc(-c3ccc(Cl)cc3)c2n1 returned FLuc inhib CS 34.1, NF-kB expr up 3.65*, STAT1 act 176.7*, FLuc stim CS 0.7, APP 5'UTR act 151.7*, STAT1 activ conf 264.7*, NFkB act 134.8* and STAT3 act 2 132.6*.
`C=CCNC(=O)c1cc(-c2ccc(Br)cc2)on1` gave FLuc inhib CS 14.2, NF-kB expr up 2.49, STAT1 act 160.3*, FLuc stim CS 0.9, APP 5'UTR act 43.1, STAT1 activ conf 170.6*, NFkB act 124.5 and STAT3 act 2 97.2.
O=C(c1ccc(-c2cccc(Cl)c2Cl)o1)N1CCOCC1 was read as FLuc inhib CS 29.4, NF-kB expr up 4.54*, STAT1 act 162.4*, FLuc stim CS 0.7, APP 5'UTR act 108.5, STAT1 activ conf 200.6*, NFkB act 143.2* and STAT3 act 2 114.5*.
For Cc1ccc(S(=O)(=O)NCC(=O)N(CC(=O)NCc2ccccc2)CC2CCCO2)cc1 (stereo unspecified) the results were FLuc inhib CS -7.4, NF-kB expr up 1.09, STAT1 act 93.2, FLuc stim CS 1.1 and APP 5'UTR act 5.7.
Screening CCC(=O)Nc1ccc(-c2nnc(-c3ccccc3)o2)cc1 returned FLuc inhib CS 15.8, NF-kB expr up 1, STAT1 act 163.0*, FLuc stim CS 0.8, APP 5'UTR act 209.5*, STAT1 activ conf 220.1*, NFkB act 120.6 and STAT3 act 2 113.1*.
Screening COc1ccc(N/C=C/C(=O)c2ccc(C)cc2)c([N+](=O)[O-])c1 returned STAT1 act 152.9*, APP 5'UTR act 130.5, STAT1 activ conf 218.1*, NFkB act 120.8 and STAT3 act 2 98.8.
`COc1ccc2cc(CCNC(=O)c3cccs3)c(=O)[nH]c2c1` gave FLuc inhib CS -3.9, NF-kB expr up 6.07*, STAT1 act 159.1*, FLuc stim CS 1, APP 5'UTR act 103.8, STAT1 activ conf 192.7*, NFkB act 140.3* and STAT3 act 2 109.9.
